NR2E3 ag-1 – agonists of human NR2E3 nuclear receptor. inhibition of corepressor binding, % at 3.98 µM. CHO-S Gal4-NCOR/VP16-NR2E3 two-hybrid, luciferase. actives 0.35% (n = 360,000). AID 602229. Q9Y5X4;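 active = inhibition above the mean of all tested compounds plus 3 SD, cut at about 70% in these data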;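 also: 0% = DMSO with NR2E3 transfected cells and 100% = cells lacking NR2E3 construct; higher means lower luciferase signal from less NR2E3 corepressor binding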
PG9 Ab binder – PG9 antibody binding by small molecule | TR-FRET gp120-PG9 antibody binding | inhibition, % at 6.7 µM | actives 0.43% (n = 360,000) | AID 624416; in the data active = inhibition above about 8.5%
GalR3 antag – blocks the human galanin receptor 3 | HEK293 GalR3-CNG cAMP membrane potential fluorescence; galR3 body fused to GalR1 C-terminus | inhibition, % at 3 µM | actives 0.44% (n = 360,000) | AID 651719;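 active = inhibition above the screen-wide average plus 3 SD, cut at about 13% in these data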;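 also: forskolin and galanin both at EC90 stimulate the cells; cAMP rise reported by CNG channel membrane potential dye signal; 0% = forskolin plus galanin with DMSO and 100% = forskolin alone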
NR1D1 modulator – modulators of human Rev-erb alpha DNA binding | P20393 | Rev-erbα–FITC-DNA binding, fluorescence polarization, 90 min | activity, % at 10 µM | actives 0.79% (n = 370,000) | AID 1259318;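 active = activity above about 14%, limit read from the data; passing the limit was not always enough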;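 also: 0% = DMSO wells with 35 nM protein and 100% = DMSO wells with 750 nM protein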
Target sequence (P20393 whole entry, looked up): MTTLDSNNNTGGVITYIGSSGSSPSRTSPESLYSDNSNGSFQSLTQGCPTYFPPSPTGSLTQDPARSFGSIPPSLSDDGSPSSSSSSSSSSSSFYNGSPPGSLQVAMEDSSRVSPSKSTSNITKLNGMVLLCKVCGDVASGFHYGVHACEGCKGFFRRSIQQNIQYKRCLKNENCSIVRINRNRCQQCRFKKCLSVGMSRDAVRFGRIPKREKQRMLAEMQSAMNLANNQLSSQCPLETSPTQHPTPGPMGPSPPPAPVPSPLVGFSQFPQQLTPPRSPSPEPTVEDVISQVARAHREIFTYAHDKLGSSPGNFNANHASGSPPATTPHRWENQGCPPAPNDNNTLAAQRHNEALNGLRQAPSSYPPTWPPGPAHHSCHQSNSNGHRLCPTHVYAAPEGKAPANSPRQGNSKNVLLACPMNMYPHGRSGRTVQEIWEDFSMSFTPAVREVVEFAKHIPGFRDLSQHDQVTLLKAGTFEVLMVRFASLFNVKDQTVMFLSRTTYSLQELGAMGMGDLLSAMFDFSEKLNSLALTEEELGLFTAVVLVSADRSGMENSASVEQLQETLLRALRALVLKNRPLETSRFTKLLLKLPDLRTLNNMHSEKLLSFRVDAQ
NR2E3 ag-2 – NR2E3 (human) agonism; Q9Y5X4; GST-NR2E3/biotin-RetCOR TR-FRET, 1536-well; inhibition of corepressor binding, % at 4.78 µM; actives 0.12% (n = 320,000); AID 2300;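 active = percent inhibition above the cutoff of mean plus 3 SD of all tested compounds, set per screening campaign, cut at about 20% in these data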;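 also: 0% = DMSO wells and 100% = biotin wells as full block of FRET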
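Test system: GST-NR2E3 and biotin-RetCOR proteins | Quantity: 1.35 nM GST-tagged NR2E3 final | Medium: Tris pH 7.5 | Also added: 7 nM biotin-RetCOR | Dosing: Compound at 4.8 µM, single dose | Timing: 5 h at 4 °C | Detection: Time-resolved FRET | Read-out basis: Percent inhibition | Benchmarks: Biotin wells as high control, 0.6% DMSO wells as low control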
Rev-erbA confirm – Rev-erb alpha (human) modulation, hit confirmation; shares compounds with NR1D1 modulator; Rev-erb alpha FITC-DNA binding, fluorescence polarization, 90 min; activation, % at 25 µM; actives 61% (n = 3,000); AID 1259319;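 active = activation at or above a set limit, or at least 3 SD above the negative control mean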;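 also: 0% = 35 nM protein with DMSO and 100% = 750 nM protein high control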
RORg counter – affects RORgamma DNA binding in a Rev-erb alpha counter-screen | purified RORgamma protein-FITC-DNA binding, fluorescence polarization | AID 1259320 | actives 8% (n = 910) | IC50, µM | shares compounds with NR1D1 modulator;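 active = Compounds whose fitted half-maximal concentration for disrupting protein-DNA binding is below 10 micromolar; the record names Rev-erb in its text, so the target is in doubt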
An asterisk follows results filed as active; i = inactive; nt = not tested or not shown; ! = not active in a repeat. The list is not random: actives were taken first. Their share in the collection is about 1.8%.

SMILES	NR2E3 ag-1	PG9 Ab binder	GalR3 antag	NR1D1 modulator	NR2E3 ag-2	Rev-erbA confirm	others
CCOc1cccc(-c2nnc3sc(-c4cccs4)nn23)c1	-7.0	1.0	-2.7	29.3*	-3.4	20.0*
CCOC(=O)Cn1c(=NC(=O)C2CC2)sc2c(C)cc(C)cc21	-21.0	21.4*	-6.6	17.9*	1.2	-8.2
CCCN(CC1CC1)C(=O)c1ccc(CNC(=O)c2cccc(Br)c2)cc1	nt	nt	nt	7.8	nt	nt
CCOC(=O)N1CCN(C(=O)C[C@H]2C(=O)N(Cc3ccc(OC)cc3)C3=CCCC[C@@]32C(=O)OCC)CC1	nt	nt	nt	6.1	nt	nt
COc1cc2cnncc2cc1OC	-12.1	1.4	-4.5	2.3	0.3	nt
CN(c1ccccc1)S(=O)(=O)c1cccc(NC(=O)CSc2nnc(N)s2)c1	20.5	1.6	-3.4	0.3	-3.0	nt
O=C(O)c1ccc(NC(=O)c2cccc(N3C(=O)C4C5CCC(C5)C4C3=O)c2)cc1 (stereo unspecified)	-11.5	-1.5	-2.1	-1.9	1.2	nt
Cc1ccc2c(n1)sc1c(-c3ccccc3)c(C#N)c(N)nc12	-7.4	0.5	-5.1	49.0*	3.0	38.0*	RORg counter=>40
COC[C@@H]1CCCN1c1ccc2c(c1)O[C@H]1CCN(C1)S2(=O)=O	nt	nt	nt	-3.0	nt	nt
COc1cc(C(=O)Nc2nnc(C)s2)cc(OC)c1OC	18.1	-0.6	nt	-1.5	-1.2	nt
Cc1cccc(C)c1NC(=O)C1C(c2ccc3c(c2)OCO3)=Nc2ccccc2N1C(=O)c1cccc2ccccc12 (stereo unspecified)	nt	-1.6	-7.8	29.1*	nt	17.5*
COc1ccc(NC(=O)/C(C#N)=C\c2ccc(N3CCOCC3)o2)cc1	-41.3	-20.3	-4.9	65.3*	-9.7	40.5*	RORg counter=i
O=C(NC1CCCCN(Cc2ccc(Cl)cc2)C1=O)c1ccccc1 (stereo unspecified)	nt	nt	nt	6.6	nt	nt
C[C@H]1COc2cc(N3CCCC3)ccc2S(=O)(=O)N1C	nt	nt	nt	-1.0	nt	nt
CN(Cc1cc([N+](=O)[O-])c2cccnc2c1O)C1CCCCC1	nt	nt	nt	nt	-1.9	nt
COc1cccc(-c2nc(CS(=O)(=O)CC(=O)Nc3ccccc3C)c(C)o2)c1	-5.2	2.6	-4.9	1.1	0.9	nt
COC(=O)c1sc(NC(=S)NC(=O)c2ccccc2)nc1C	-18.9	-0.5	-6.6	23.0	-5.0	nt
O=[N+]([O-])c1cc(Cl)ccc1Sc1cccc2cccnc12	-3.3	-3.6	-0.6	-1.1	-1.0	nt
COCCNC(=S)N(Cc1cc2cc(C)ccc2n2nnnc12)C1CCCC1	-30.1	-1.1	3.1	54.0*	-1.2	22.5*
Cc1cc(NC(=O)c2cccs2)cc(-c2nc3ncccc3o2)c1O	-6.2	0.7	3.1	71.3*	2.6	67.5*	RORg counter=>40
COc1ccc(CNCC#Cc2ccc(C)cc2)c(OC)c1	nt	nt	nt	-0.8	nt	nt
COCCN(C(=O)c1ccc(-c2ccc(Cl)cc2)o1)c1c(N)n(CC(C)C)c(=O)[nH]c1=O	-49.7	-0.3	-4.4	-5.0	1.6	nt
Cc1ccc(C)c(-n2c(-c3ccc(Br)cc3)csc2=NC(=O)c2ccccc2F)c1	-6.9	4.4	-4.1	38.0*	-1.2	48.6*	RORg counter=>40
CC1CCN(c2ccc3c(c2)S(=O)(=O)c2cccc(C(=O)NC[C@@H]4CCCO4)c2C3=O)CC1	-12.6	-1.8	-3.1	17.9*	nt	5.5
COC(=O)c1cccc(C23CC4(C2)[C@H](CN(C)[C@@H]4c2ccccc2)C3c2ccccc2)c1 (stereo partly specified)	-5.8	0.0	-4.4	22.1*	5.1	41.4*
SMILES	NR2E3 ag-1	PG9 Ab binder	GalR3 antag	NR1D1 modulator	NR2E3 ag-2	Rev-erbA confirm	others
COC(=O)C[C@H]1CC[C@H]2[C@@H](COc3ccc(NC(=O)Nc4ccccc4)cc3C(=O)N2C)O1	nt	nt	nt	6.5	nt	nt
Cc1cc2nc(-c3cccc(Cl)c3)c(CC(C)(C)C)n2c(C)c1Br	-11.5	1.0	-5.5	15.0*	nt	8.9
COc1cc(NC(=O)c2cc(-c3cccnc3)nc3ccc(Br)cc23)cc(OC)c1	15.4	3.2	0.3	31.4*	2.8	20.4*
CCN(CC)C(=O)CSc1nc(C)cc(-c2cccs2)c1C#N	-20.4	0.4	-9.9	77.8*	3.2	50.6*	RORg counter=>40
COc1cc(NC(=O)c2n[nH]c(=O)c3ccccc23)cc(OC)c1	12.8	6.5	-5.3	25.8*	-1.8	20.0*
Cn1c2ccccc2c(=O)c2cc(C#Cc3ccsc3)ccc21	-25.0	0.0	-4.8	21.5*	2.5	15.6
O=S1(=O)c2c(cccc2N2CCSCC2)Oc2ccccc2CN1Cc1cn(Cc2ccc(Cl)cc2)nn1	nt	nt	nt	-1.4	nt	nt
Cc1cc(NC(=O)CSc2nc3ccccc3cc2C#N)no1	-52.3	-9.7	-0.8	27.4*	2.8	17.5*
Cc1ccc(-n2c(N)c(C#N)c(-c3ccc(Cl)cc3)c(C#N)c2=O)cc1	4.4	0.1	3.2	49.3*	1.9	39.4*	RORg counter=>40
Cc1ccc(CN2C(C(=O)NC3CCCC3)CSCCS2(=O)=O)cc1 (stereo unspecified)	nt	nt	nt	-3.0	nt	nt
N#Cc1cc2ccccc2nc1SCC(=O)Nc1ccc(S(=O)(=O)N2CCCC2)cc1	-15.2	0.1	4.4	29.6*	1.7	24.0*
CN1C(=O)c2cc(NC(=O)Cc3cccs3)ccc2OC[C@@H]2O[C@@H](CC(=O)N[C@H]3CCN(Cc4ccccc4)C3)CC[C@@H]21	nt	nt	nt	1.5	nt	nt
CCOc1ccc(CCNC(=O)COC(=O)c2ccc(S(C)(=O)=O)cc2)cc1OCC	11.7	-2.1	0.6	17.2*	1.9	2.9
COc1ccc2c(C)cc(SCC(=O)NCCN3C(=O)CSC3=O)nc2c1	-4.8	0.8	-1.4	-5.3	-0.9	nt
COc1cccc(OC)c1C(=O)NC(=S)Nc1cc(-c2nc3ccccc3[nH]2)ccc1Cl	-5.1	6.8	4.5	25.7*	-1.1	23.9*
CCC(=O)Nc1nnc(SCC(=O)c2ccc3c(c2)Cc2ccccc2-3)s1	-38.5	7.4	-2.8	44.3*	-9.3	16.8*
CCc1cc2ccc(C)cc2nc1SCC(=O)Nc1cc(C)on1	-13.6	4.5	-4.3	17.2*	-6.3	9.0
CCOC(=O)c1sc(NC(=O)CN2C(=O)NC3(CCCCCCC3)C2=O)c(C(=O)OCC)c1C	-17.8	-0.3	-3.0	28.2*	1.1	7.3
CCc1nnc(NC(=O)CSc2nc3cc(OC)ccc3cc2C)s1	-2.3	-0.1	-3.4	164.8*	0.8	12.4
Cc1cccc(C)c1NC(=O)COC(=O)c1cc(-c2cccnc2)nc2ccccc12	10.1	2.4	-8.4	19.2*	2.4	21.2*
c1ccc(CCNc2nc3ccccc3n3nnnc23)cc1	2.1	1.7	-0.2	49.1*	-0.4	30.2*
O=C(NCc1cccc(F)c1)c1cccc2c1C(=O)c1ccc(N3CCOCC3)cc1S2(=O)=O	-26.5	-2.5	-4.8	117.6*	nt	87.1*	RORg counter=>40
